The values below come from ChEMBL document CHEMBL1142458, “Computational structure-activity relationship analysis of non-peptide inducers of macrophage tumor necrosis factor-alpha production” (Bioorg Med Chem, 2008).

The source made the active and inactive calls. How the calls were made is not given here.

Data set [1] deals with J774.A1. The data set can be described thus: Stimulation of TNFalpha production in mouse J774.A1 cells at 50 uM after 24 hrs by ELISA relative to untreated control. In kind it is functional. The procedure, abridged:
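Murine J774.A1 macrophages grown in DMEM with 10% heat-inactivated FBS and 10 mM HEPES at 37°C under 5% CO2, detached by scraping. Plated at 2×10^5 cells/well in medium with 3% FBS and exposed 24 hr to compound, DMSO vehicle or LPS. Supernatant TNF-α measured by murine ELISA against a standard curve. Reported as fold-increase over DMSO control.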

Data set [2] concerns J774.A1. The data set can be described thus: Cytotoxicity against mouse J774.A1 cells assessed as effect on cell viability at <=50 uM after 24 hrs. In kind it is cell-based. The following applies: j774.a1, 24 h.

With `O=C(N/N=C/c1ccc(-c2ccc(Cl)c(Cl)c2)o1)c1ccncc1`, the outcome in the data set on J774.A1 [1] was inactive. Besides, the Activity entry in the data set on J774.A1 [2] is reported as “Non-toxic”.

Take `Cc1ccc(-c2ccc(/C=N/NC(=O)c3cncc(Br)c3)o2)cc1Cl`: the “fold change (FC)” value in the data set with J774.A1 [1] is listed as 10. In the data set on J774.A1 [2], the Activity result is given as “Non-toxic”.

In the case of `O=C(N/N=C/c1ccc(-c2ccc(Br)cc2)o1)c1cccnc1`, the outcome with J774.A1 [1] was inactive. In addition, the Activity entry in the data set on J774.A1 [2] is on record as “Non-toxic”.

Consider `Cc1ccc(C(=O)N/N=C/c2ccc(-c3cccc(Cl)c3)o2)cn1`, for which the result with J774.A1 [1] was inactive. In addition, the Activity entry in the data set with J774.A1 [2] was “Non-toxic”.

With `O=C(N/N=C/c1ccc(-c2cccc(Br)c2)o1)c1ccccn1`, the outcome in the data set with J774.A1 [1] was inactive. In addition, the Activity entry in the data set on J774.A1 [2] is “Non-toxic”.

Turning to `O=C(N/N=C/c1ccc(-c2ccc(Cl)cc2Cl)o1)c1cncc(Br)c1`, in the data set with J774.A1 [1], the outcome was inactive. Besides, the Activity result in the data set with J774.A1 [2] is reported as “Non-toxic”.
